Values after ≈ are worked out from the molar mass of the structure shown. Active and inactive are the calls of the source. The calls are words filed in the database; no cut-off is given here.
How the values were obtained:
Escherichia coli = assay: Antimicrobial activity against Escherichia coli EMBLC-1 by XTT assay; assay type: functional
Summary of the method: (§1)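 Microplate assay on bacterial strains supplied by the Institute of Oceanology, Chinese Academy of Sciences, with chloramphenicol as the positive control.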

A2780 [1] = assay: Cytotoxicity against human A2780 cells after 72 hrs by MTT assay; assay type: functional, cell-based; conditions: A2780, 72 h
[2] = Antioxidant activity assessed as ABTS radical scavenging activity; assay type: functional
Summary of the method: (§2)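 Radical scavenging of pure compounds against DPPH and ABTS radicals, run by previously published methods and reported as IC50 in μM. Positive controls were BHT for DPPH and ascorbic acid for ABTS.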

[3] = Cytotoxicity against human A2780cis cells after 72 hrs by MTT assay; assay type: functional, cell-based
[4] = Antioxidant activity assessed as DPPH radical scavenging activity; assay type: functional; summary of the method: as §2
Edwardsiella tarda = assay: Antimicrobial activity against Edwardsiella tarda QDIO-2 by XTT assay; assay type: functional; summary of the method: as §1
Staphylococcus aureus = assay: Antimicrobial activity against Staphylococcus aureus EMBLC-2 by XTT assay; assay type: functional; summary of the method: as §1
A2780cis = assay: Cytotoxicity against human A2780cis cells at 100 uM after 72 hrs by MTT assay; assay type: functional, cell-based
A2780 [5] = assay: Cytotoxicity against human A2780 cells at 100 uM after 72 hrs by MTT assay; assay type: functional, cell-based

Row | Structure (SMILES) | MIC (Escherichia coli) | IC50 [2] [µM] | IC50 [4] [µM] | MIC (Edwardsiella tarda) | MIC (Staphylococcus aureus) [µg/mL] | IC50 (A2780 [1]) [µM] | IC50 [3] [µM] | Activity (A2780cis) | Activity (A2780 [5])
1 | Cc1cc(O)c2c(c1O)[C@H](O)[C@H]1C[C@@H](O)C[C@@H](O)[C@@H]1C2=O | 32 µg/mL (≈ 109 µM) | 34 | 42 | 64 µg/mL (≈ 217 µM) | 4 (≈ 13.6 µM) | > 10 | > 10 | – | –
2 | O=C(N[C@H](CO)[C@H](O)c1ccc([N+](=O)[O-])cc1)C(Cl)Cl [CHLORAMPHENICOL] | 4 µg/mL (≈ 12.4 µM) | – | – | 2 µg/mL (≈ 6.19 µM) | 2 (≈ 6.19 µM) | – | – | – | –
3 | Cc1cc(C(C)(C)C)c(O)c(C(C)(C)C)c1 [BUTYLATED HYDROXYTOLUENE] | – | – | 61 | – | – | – | – | – | –

Now from value to compound, other results behind:

Row | MIC (Escherichia coli) | IC50 [2] [µM] | IC50 [4] [µM] | MIC (Edwardsiella tarda) | MIC (Staphylococcus aureus) [µg/mL] | Structure (SMILES) | IC50 (A2780 [1]) [µM] | IC50 [3] [µM] | Activity (A2780cis) | Activity (A2780 [5])
4 | 64 µg/mL (≈ 230 µM) | 8.3 | 12 | inactive | 4 (≈ 14.4 µM) | Cc1cc(O)c2c(c1O)[C@H](O)[C@H]1C[C@@H](O)CC[C@@H]1C2=O | > 10 | > 10 | – | –
5 | – | 16 | – | – | – | O=C1O[C@H]([C@@H](O)CO)C(O)=C1O [ASCORBIC ACID] | – | – | – | –
6 | inactive | 24 | 30 | inactive | 8 (≈ 25.9 µM) | CO[C@@H]1c2c(O)cc(C)c(O)c2C(=O)[C@@H]2C[C@H](O)C[C@H](O)[C@@H]12 | > 10 | > 10 | – | –
7 | 16 µg/mL (≈ 54.4 µM) | 19 | 31 | 32 µg/mL (≈ 109 µM) | 2 (≈ 6.8 µM) | O=C1c2c(O)cc(CO)c(O)c2[C@H](O)[C@H]2C[C@@H](O)CC[C@H]12 | – | – | Active | Active
8 | 32 µg/mL (≈ 109 µM) | 31 | 52 | 64 µg/mL (≈ 217 µM) | 4 (≈ 13.6 µM) | Cc1cc(O)c2c(c1O)[C@H](O)[C@H]1C[C@@H](O)C[C@H](O)[C@@H]1C2=O | > 10 | > 10 | – | –

Source: ChEMBL document CHEMBL4004784, “Antioxidant Hydroanthraquinones from the Marine Algal-Derived Endophytic Fungus Talaromyces islandicus EN-501” (J Nat Prod, 2017)
